Experiment [1] has as its system BCL-2 and Survivin expression in MDA-MB-231 cells. Nature of the experiment: Gene expression analysis by RT-qPCR. Format: cell-based, human. In outline: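 Cells were treated 48 h with varying test compound concentrations, then total RNA was extracted and checked spectrophotometrically. 2 μg RNA was reverse-transcribed to cDNA. BCL2 and Survivin transcripts were measured by RT-qPCR and quantified by the 2−ΔΔCt method against β2-microglobulin as reference gene.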
(In general: In qPCR the cycle at which signal appears reflects the starting amount.)

The test system of experiment [2] is MDA-MB-231 cells. Nature of the experiment: SRB cytotoxicity assay, MDA-MB-231. Format: cell-based, human.
A further experiment deals with MCF-7 cells. As to the kind of experiment: SRB cytotoxicity assay, MCF-7. Format: cell-based, human. Background: In SRB staining, fixed cells bind dye roughly in proportion to their protein.
Experiment [3] deals with MDA-MB-231 cells. As to the kind of experiment: 3D spheroid. It counts as cell-based, human. Particulars: MDA-MB-231, methylcellulose, 8 days. In outline:
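Single-cell suspensions in 1.5% methylcellulose/DMEM with 20% FBS were seeded at 1 × 10^5 cells per well over a 1% agarose–DMEM base for non-adherent growth. Cells were treated with test compound (0.5, 1, 2 μM) or doxorubicin and incubated 8 days. Spheres (≥20 cells) were imaged by fluorescence microscopy and counted per microscopic field.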

The test system of the next experiment is 4T1 cells. Nature of the experiment: SRB cytotoxicity assay, 4T1. Format: cell-based, murine. To be noted: Mus musculus, 4T1, 48 h, read-out: Average cell death (%) 4T1. The essentials: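 Single-dose screen: cells in DMEM/10% FBS at 37 °C, 5% CO2, seeded at 3000 per well, attached 24 h, then exposed to test compound at 25 μM final for 48 h. Fixed in cold 10% TCA, 1 h, 4 °C; stained 0.057% SRB, 30 min, dark, room temperature; rinsed with 1% acetic acid; dye solubilised in Tris base pH 10.5; absorbance 510 nm; percent cell death.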

[4] abbreviates: Homo sapiens, MDA-MB-231, 48 h, read-out: Average cell death (%) MDA-MB-231.
Setting [5] is: Homo sapiens, MCF7, 48 h, read-out: Average cell death (%) MCF-7.

For `COc1cccc2c1C(=O)c1c(O)c3c(c(O)c1C2=O)C[C@@](O)(C(=O)CO)C[C@@H]3O[C@H]1C[C@H](N)[C@H](O)[C@H](C)O1` [Doxorubicin, reference compound], in experiment [1], the “Expression of BCL-2” value is “markedly reduced” and the “Expression of Survivin” value was “markedly reduced”. In addition, the cytotoxicity at 5 µM in the experiment with MDA-MB-231 cells [2] (setting [4]) came out at 80 ± 3.3%. Moreover, in the experiment with MCF-7 cells (setting [5]), the cytotoxicity at 5 µM is 85 ± 5.3%. For the same compound, the Sphere formation result in the experiment on MDA-MB-231 cells [3] is recorded as “completely abrogated sphere formation”.
As to `Cc1ccc(C(=O)c2c(-c3ccccc3)n(-c3nc4ccccc4s3)c(=O)c3c2c2ccccc2n3C)cc1` [12c, 2-(Benzo[d]thiazol-2-yl)-9-methyl-4-(4-methylbenzoyl)-3-phenyl-2,9-dihydro-1H-pyrido[3,4-b]indol-1-one], the cytotoxicity at 25 µM in the experiment on MDA-MB-231 cells [2] (setting [4]) came out at 31.3 ± 4%.
Same read-out and setting: to `CCCCn1c(-c2ccccc2)c(C(=O)c2ccccc2)c2c3ccccc3n(C)c2c1=O` [11a, 4-Benzoyl-2-butyl-9-methyl-3-phenyl-2,9-dihydro-1H-pyrido[3,4-b]indol-1-one] belongs 36.6 ± 3.2%; to `CCCCn1c(-c2ccccc2)c(C(=O)c2ccc(OC)cc2)c2c3ccccc3n(C)c2c1=O` [11b, 2-Butyl-4-(4-methoxybenzoyl)-9-methyl-3-phenyl-2,9-dihydro-1H-pyrido[3,4-b]indol-1-one], 30.3 ± 1.2%.
For the compound `Cc1ccc(C(=O)c2c(-c3ccccc3)n(CCc3ccccc3)c(=O)c3c2c2ccccc2n3C)cc1` [10c, 9-Methyl-4-(4-methylbenzoyl)-2-phenethyl-3-phenyl-2,9-dihydro-1H-pyrido[3,4-b]indol-1-one], the figures for the cytotoxicity at 25 µM with MDA-MB-231 cells [2] (setting [4]), in the experiment on MCF-7 cells (setting [5]) and in the experiment on 4T1 cells were 15.6 ± 1.15%, 26.2 ± 4.15% and 60.5 ± 3.07%, respectively.
In the case of `Cn1c2ccccc2c2c(C(=O)c3ccc(F)cc3)c(-c3ccccc3)n(-c3nc4ccccc4s3)c(=O)c21` [12e, 2-(Benzo[d]thiazol-2-yl)-4-(4-fluorobenzoyl)-9-methyl-3-phenyl-2,9-dihydro-1H-pyrido[3,4-b]indol-1-one], the cytotoxicity at 25 µM with MDA-MB-231 cells [2] (setting [4]) was found to be 34.9 ± 1.7%.
On to `COc1ccc(C(=O)c2c(-c3ccccc3)n(CCc3ccccc3)c(=O)c3c2c2ccccc2n3C)cc1` [10b, 4-(4-Methoxybenzoyl)-9-methyl-2-phenethyl-3-phenyl-2,9-dihydro-1H-pyrido[3,4-b]indol-1-one], for which the cytotoxicity at 25 µM in the experiment on MDA-MB-231 cells [2] (setting [4]) stood at 2.64 ± 0.7%; in the experiment with MCF-7 cells (setting [5]) it was 10.1 ± 2.2%; in the experiment on 4T1 cells it was 49.9 ± 3.23%.
For `Cn1c2ccccc2c2c(C(=O)c3ccc(C(F)(F)F)cc3)c(-c3ccccc3)n(Cc3ccccc3)c(=O)c21` [9d, 2-Benzyl-9-methyl-3-phenyl-4-(4-(trifluoromethyl)benzoyl)-2,9-dihydro-1H-pyrido[3,4-b]indol-1-one], the cytotoxicity at 25 µM with MDA-MB-231 cells [2] (setting [4]) was determined as 11.3 ± 0.53%; in the experiment on MCF-7 cells (setting [5]) it was 14.2 ± 1.03%; with 4T1 cells, 15.5 ± 2.15%.
Take `Cn1c2ccccc2c2c(C(=O)c3ccccc3)c(-c3ccccc3)n(CCc3ccccc3)c(=O)c21` [10a, 4-Benzoyl-9-methyl-2-phenethyl-3-phenyl-2,9-dihydro-1H-pyrido[3,4-b]indol-1-one]: the results for the cytotoxicity at 25 µM in the experiment on MDA-MB-231 cells [2] (setting [4]), in the experiment on MCF-7 cells (setting [5]) and in the experiment with 4T1 cells were 3.66 ± 0.31%, 1.67 ± 0.3% and 46.6 ± 2.18%, respectively.
In the case of `COc1ccc(C(=O)c2c(-c3ccccc3)n(-c3nc4ccccc4s3)c(=O)c3c2c2ccccc2n3C)cc1` [12b, 2-(Benzo[d]thiazol-2-yl)-4-(4-methoxybenzoyl)-9-methyl-3-phenyl-2,9-dihydro-1H-pyrido[3,4-b]indol-1-one], the cytotoxicity at 25 µM with MDA-MB-231 cells [2] (setting [4]) was determined as 4.08 ± 1.1%.
Turning to `Cn1c2ccccc2c2c(C(=O)c3ccccc3)c(-c3ccccc3)n(Cc3ccccc3)c(=O)c21` [9a, 4-Benzoyl-2-benzyl-9-methyl-3-phenyl-2,9-dihydro-1H-pyrido[3,4-b]indol-1-one], the cytotoxicity at 25 µM in the experiment with MDA-MB-231 cells [2] (setting [4]) came to 32.8 ± 3.16%; with MCF-7 cells (setting [5]), 9.16 ± 2.08%; in the experiment on 4T1 cells, 47.8 ± 3.32%.
On to `N.N.[Cl][Pt][Cl]` [Cisplatin, reference compound], for which the “Average cell death (%) MDA-MB-231” value in the experiment on MDA-MB-231 cells [2] (at 100 μM, SRB assay) is given as 75 ± 4.3%. Moreover, in the experiment with MCF-7 cells (at 100 μM, SRB assay), the “Average cell death (%) MCF-7” value is recorded as 80 ± 6.2%.
Consider `COc1ccc(C(=O)c2c(-c3ccccc3)n(Cc3ccccc3)c(=O)c3c2c2ccccc2n3C)cc1` [9b, 2-Benzyl-4-(4-methoxybenzoyl)-9-methyl-3-phenyl-2,9-dihydro-1H-pyrido[3,4-b]indol-1-one], for which the cytotoxicity at 25 µM in the experiment on MDA-MB-231 cells [2] (setting [4]) is 20.2 ± 2.16%; in the experiment on MCF-7 cells (setting [5]), 18.3 ± 3.05%; in the experiment with 4T1 cells it was 39.8 ± 4.02%.
With `Cn1c2ccccc2c2c(C(=O)c3ccccc3)c(-c3ccccc3)n(-c3nc4ccccc4s3)c(=O)c21` [12a, 2-(Benzo[d]thiazol-2-yl)-4-benzoyl-9-methyl-3-phenyl-2,9-dihydro-1H-pyrido[3,4-b]indol-1-one], in the experiment with MDA-MB-231 cells [2] (setting [4]), the cytotoxicity at 25 µM amounted to 26.9 ± 2.6%.
In the case of `Cn1c2ccccc2c2c(C(=O)c3ccc(C(F)(F)F)cc3)c(-c3ccccc3)n(CCc3ccccc3)c(=O)c21` [10d, 9-Methyl-2-phenethyl-3-phenyl-4-(4-(trifluoromethyl)benzoyl)-2,9-dihydro-1H-pyrido[3,4-b]indol-1-one], the cytotoxicity at 25 µM in the experiment on MDA-MB-231 cells [2] (setting [4]) was found to be 11.5 ± 0.95%; with MCF-7 cells (setting [5]), 9.32 ± 1%; in the experiment with 4T1 cells it was 22 ± 2.05%.
Regarding `CCCCn1c(-c2ccccc2)c(C(=O)c2ccc(F)cc2)c2c3ccccc3n(C)c2c1=O` [11e, 2-Butyl-4-(4-fluorobenzoyl)-9-methyl-3-phenyl-2,9-dihydro-1H-pyrido[3,4-b]indol-1-one], in the experiment on MDA-MB-231 cells [2] (setting [4]), the cytotoxicity at 25 µM is 31.8 ± 1.8%.
As for `CCCCn1c(-c2ccccc2)c(C(=O)c2ccc(C(F)(F)F)cc2)c2c3ccccc3n(C)c2c1=O` [11d, 2-Butyl-9-methyl-3-phenyl-4-(4-(trifluoromethyl)benzoyl)-2,9-dihydro-1H-pyrido[3,4-b]indol-1-one], the cytotoxicity at 25 µM in the experiment on MDA-MB-231 cells [2] (setting [4]) was found to be 14.7 ± 2.9%.
As for `CCCCn1c(-c2ccccc2)c(C(=O)c2ccc(C)cc2)c2c3ccccc3n(C)c2c1=O` [11c, 2-Butyl-9-methyl-4-(4-methylbenzoyl)-3-phenyl-2,9-dihydro-1H-pyrido[3,4-b]indol-1-one], the cytotoxicity at 25 µM in the experiment with MDA-MB-231 cells [2] (setting [4]) stood at 31.2 ± 1.6%.
For `Cn1c2ccccc2c2c(C(=O)c3ccc(F)cc3)c(-c3ccccc3)n(Cc3ccccc3)c(=O)c21` [9e, 2-Benzyl-4-(4-fluorobenzoyl)-9-methyl-3-phenyl-2,9-dihydro-1H-pyrido[3,4-b]indol-1-one], the cytotoxicity at 25 µM turned out to be 7.54 ± 0.71% in the experiment with MDA-MB-231 cells [2] (setting [4]), 2 ± 0.52% in the experiment with MCF-7 cells (setting [5]) and 32.2 ± 4.11% with 4T1 cells.
With `Cn1c2ccccc2c2c(C(=O)c3ccc(C(F)(F)F)cc3)c(-c3ccccc3)n(-c3nc4ccccc4s3)c(=O)c21` [12d, 2-(Benzo[d]thiazol-2-yl)-9-methyl-3-phenyl-4-(4-(trifluoromethyl)benzoyl)-2,9-dihydro-1H-pyrido[3,4-b]indol-1-one], in the experiment on MDA-MB-231 cells [2] (setting [4]), the cytotoxicity at 25 µM was 24.5 ± 2.7%.
`Cn1c2ccccc2c2c(C(=O)c3ccc(F)cc3)c(-c3ccccc3)n(CCc3ccccc3)c(=O)c21` [10e, 4-(4-Fluorobenzoyl)-9-methyl-2-phenethyl-3-phenyl-2,9-dihydro-1H-pyrido[3,4-b]indol-1-one]: the cytotoxicity at 25 µM with MDA-MB-231 cells [2] (setting [4]) came out at 4 ± 0.41%; in the experiment on MCF-7 cells (setting [5]), 8.92 ± 0.8%; in the experiment on 4T1 cells, 13.5 ± 1.16%.

These data come from article PMC12461553 (RSC Advances, 2025).
